Data from ChEMBL document CHEMBL1143428, “Extended-spectrum-beta-lactamase-producing Enterobacteriaceae strains in various types of private health care centers” (2007).
In brackets after ≈: the same amount, converted by molar mass.

How the values were obtained:
Assay type in all cases: functional
Morganella morganii = experiment: Antimicrobial activity against Morganella morganii expressing TEM-24b AmpC gene
Procedure, shortened: (§1)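 β-Lactam MICs (μg/ml) measured against clinical Enterobacteriaceae isolates collected from private health care centers. Enzyme content of each isolate was assigned by isoelectric focusing, PCR with blaTEM/blaSHV/blaCTX-M primers and sequencing, with cloning to separate coexisting TEM or SHV genes. In combination tests, the β-lactamase inhibitor clavulanic acid was held at a fixed 2 μg/ml.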

Escherichia coli [1] = experiment: Antimicrobial activity against Escherichia coli Ec7 expressing SHV-12 IRT-6 gene
Procedure, shortened: (§2)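 Clinical isolates from private health care centers. β-Lactamase content was assigned by isoelectric focusing, PCR with blaTEM-, blaSHV- and blaCTX-M-specific primers, and sequencing. MICs (μg/ml) were reported for amoxicillin, cefoxitin, cefotaxime, ceftazidime, imipenem and ertapenem. Amoxicillin, cefotaxime and ceftazidime were also tested with clavulanic acid held at a fixed 2 μg/ml.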

Klebsiella aerogenes [2] = experiment: Antimicrobial activity against Enterobacter aerogenes Ea2 expressing TEM-3 AmpC gene; procedure, shortened: as §2
Klebsiella pneumoniae [3] = experiment: Antimicrobial activity against Klebsiella pneumoniae Kp2 expressing TEM-15 TEM-17 TEM-1 gene; procedure, shortened: as §1
Escherichia coli [4] = experiment: Antimicrobial activity against Escherichia coli Ec2 containing pEc1-D plasmid expressing CTX-M-15 TEM-1 OXA-1gene; procedure, shortened: as §1
Escherichia coli [5] = experiment: Antimicrobial activity against Escherichia coli Ec2 containing pEc1-B plasmid expressing CTX-M-15 TEM-1 OXA-1 gene; procedure, shortened: as §2
Proteus mirabilis [6] = experiment: Antimicrobial activity against Proteus mirabilis Pm1-Pm3 expressing TEM-24b gene; procedure, shortened: as §2
Escherichia coli [7] = experiment: Antimicrobial activity against Escherichia coli Ec5 expressing CTX-M-2 TEM-1 gene; procedure, shortened: as §1
Klebsiella aerogenes [8] = experiment: Antimicrobial activity against Enterobacter aerogenes Ea1 expressing TEM-24b AmpC +/- TEM-1 or TEM-2 gene; procedure, shortened: as §1
Klebsiella pneumoniae [9] = experiment: Antimicrobial activity against Klebsiella pneumoniae Kp5 expressing plasmid-mediated cephalosporinase ACC-1 and TEM-1; procedure, shortened: as §1
Klebsiella pneumoniae [10] = experiment: Antimicrobial activity against Klebsiella pneumoniae Kp1 expressing SHV-4 gene; procedure, shortened: as §1
Escherichia coli [11] = experiment: Antimicrobial activity against Escherichia coli Ec3 expressing CTX-M-15 TEM-1 OXA-1 gene; procedure, shortened: as §1
Escherichia coli [12] = experiment: Antimicrobial activity against Escherichia coli Ec9 expressing TEM-24b TEM-26 gene; procedure, shortened: as §1
Escherichia coli [13] = experiment: Antimicrobial activity against Escherichia coli Ec6 expressing CTX-M-14 gene; procedure, shortened: as §1
Klebsiella aerogenes [14] = experiment: Antimicrobial activity against Enterobacter aerogenes Ea1 expressing TEM-24b gene; procedure, shortened: as §2
Escherichia coli [15] = experiment: Antimicrobial activity against Escherichia coli Ec2-a containing pEc1-C plasmid expressing CTX-M-15 OXA-1 gene; procedure, shortened: as §2
Escherichia coli [16] = experiment: Antimicrobial activity against Escherichia coli Ec8 expressing TEM-21 AmpC gene; procedure, shortened: as §2
Klebsiella pneumoniae [17] = experiment: Antimicrobial activity against Klebsiella pneumoniae Kp2 expressing TEM-15 gene; procedure, shortened: as §1
Enterobacter cloacae = experiment: Antimicrobial activity against Enterobacter cloacae Ecl1 expressing TEM-24b AmpC TEM-1 gene; procedure, shortened: as §1
Proteus mirabilis [18] = experiment: Antimicrobial activity against Proteus mirabilis Pm4 expressing TEM-21 gene; procedure, shortened: as §2
Escherichia coli [19] = experiment: Antimicrobial activity against Escherichia coli Ec4 expressing CTX-M-1 AmpC gene; procedure, shortened: as §1
Klebsiella oxytoca = experiment: Antimicrobial activity against Klebsiella oxytoca expressing TEM-11 gene; procedure, shortened: as §2
Escherichia coli [20] = experiment: Antimicrobial activity against Escherichia coli Ec1 containing pEc1-A plasmid expressing CTX-M-15 TEM-1 OXA-1 gene; procedure, shortened: as §1
Klebsiella pneumoniae [21] = experiment: Antimicrobial activity against Klebsiella pneumoniae Kp4 expressing SHV-12 SHV-1 and plasmid-mediated cephalosporinase CMY-4; procedure, shortened: as §1
Escherichia coli [22] = experiment: Antimicrobial activity against Escherichia coli Ec10 expressing TEM-24b gene; procedure, shortened: as §1
Klebsiella aerogenes [23] = experiment: Antimicrobial activity against Enterobacter aerogenes Ea2 expressing TEM-3 gene; procedure, shortened: as §2
Klebsiella pneumoniae [24] = experiment: Antimicrobial activity against Klebsiella pneumoniae Kp3 expressing SHV-2a TEM-1 gene; procedure, shortened: as §1

| Structure (SMILES) | MIC (Morganella morganii) [µg/mL] | MIC (Escherichia coli [1]) [µg/mL] | MIC (Klebsiella aerogenes [2]) [µg/mL] | MIC (Klebsiella pneumoniae [3]) [µg/mL] | MIC (Escherichia coli [4]) [µg/mL] | MIC (Escherichia coli [5]) [µg/mL] | MIC (Proteus mirabilis [6]) [µg/mL] | MIC (Escherichia coli [7]) [µg/mL] | MIC (Klebsiella aerogenes [8]) [µg/mL] | MIC (Klebsiella pneumoniae [9]) [µg/mL] | MIC (Klebsiella pneumoniae [10]) [µg/mL] | MIC (Escherichia coli [11]) [µg/mL] | MIC (Escherichia coli [12]) [µg/mL] | MIC (Escherichia coli [13]) [µg/mL] | MIC (Klebsiella aerogenes [14]) [µg/mL] | MIC (Escherichia coli [15]) [µg/mL] | MIC (Escherichia coli [16]) [µg/mL] | MIC (Klebsiella pneumoniae [17]) [µg/mL] | MIC (Enterobacter cloacae) [µg/mL] | MIC (Proteus mirabilis [18]) [µg/mL] | other results |
| --- | --- | --- | --- | --- | --- | --- | --- | --- | --- | --- | --- | --- | --- | --- | --- | --- | --- | --- | --- | --- | --- |
| CO/N=C(\C(=O)N[C@@H]1C(=O)N2C(C(=O)O)=C(COC(C)=O)CS[C@H]12)c1csc(N)n1 [CEFOTAXIME] | 16 (≈ 35.1 µM) | 16 (≈ 35.1 µM) | 4 (≈ 8.78 µM) | 64 (≈ 141 µM) | 2 (≈ 4.39 µM) | 64 (≈ 141 µM) | 0.5 (≈ 1.1 µM) | 32 (≈ 70.3 µM) | 1 (≈ 2.2 µM) | 8 (≈ 17.6 µM) | 8 (≈ 17.6 µM) | 512 (≈ 1120 µM) | 1 (≈ 2.2 µM) | 32 (≈ 70.3 µM) | 1 (≈ 2.2 µM) | 256 (≈ 562 µM) | 32 (≈ 70.3 µM) | 8 (≈ 17.6 µM) | 64 (≈ 141 µM) | 2 (≈ 4.39 µM) | MIC (Escherichia coli [19]): 64 µg/mL (≈ 141 µM); MIC (Klebsiella oxytoca): 1 µg/mL (≈ 2.2 µM); MIC (Escherichia coli [20]): 256 µg/mL (≈ 562 µM); MIC (Klebsiella pneumoniae [21]): 16 µg/mL (≈ 35.1 µM); MIC (Escherichia coli [22]): 2 µg/mL (≈ 4.39 µM); MIC (Klebsiella aerogenes [23]): 0.2 µg/mL (≈ 0.439 µM); MIC (Klebsiella pneumoniae [24]): 2 µg/mL (≈ 4.39 µM) |
| CO[C@@]1(NC(=O)Cc2cccs2)C(=O)N2C(C(=O)O)=C(COC(N)=O)CS[C@@H]21 [CEFOXITIN] | 128 (≈ 299 µM) | 64 (≈ 150 µM) | 128 (≈ 299 µM) | 64 (≈ 150 µM) | 32 (≈ 74.9 µM) | 8 (≈ 18.7 µM) | 2 (≈ 4.68 µM) | 4 (≈ 9.36 µM) | 512 (≈ 1200 µM) | 8 (≈ 18.7 µM) | 16 (≈ 37.4 µM) | 32 (≈ 74.9 µM) | 4 (≈ 9.36 µM) | 4 (≈ 9.36 µM) | 8 (≈ 18.7 µM) | 8 (≈ 18.7 µM) | 128 (≈ 299 µM) | 4 (≈ 9.36 µM) | 512 (≈ 1200 µM) | 4 (≈ 9.36 µM) | MIC (Escherichia coli [19]): 64 µg/mL (≈ 150 µM); MIC (Klebsiella oxytoca): 8 µg/mL (≈ 18.7 µM); MIC (Escherichia coli [20]): 4 µg/mL (≈ 9.36 µM); MIC (Klebsiella pneumoniae [21]): 32 µg/mL (≈ 74.9 µM); MIC (Escherichia coli [22]): 8 µg/mL (≈ 18.7 µM); MIC (Klebsiella aerogenes [23]): 32 µg/mL (≈ 74.9 µM); MIC (Klebsiella pneumoniae [24]): 4 µg/mL (≈ 9.36 µM) |
| CC(C)(O/N=C(\C(=O)N[C@@H]1C(=O)N2C(C(=O)[O-])=C(C[n+]3ccccc3)CS[C@H]12)c1csc(N)n1)C(=O)O [CEFTAZIDIME] | 128 (≈ 234 µM) | 128 (≈ 234 µM) | 16 (≈ 29.3 µM) | 512 (≈ 937 µM) | 1 (≈ 1.83 µM) | 16 (≈ 29.3 µM) | 8 (≈ 14.6 µM) | 1 (≈ 1.83 µM) | 256 (≈ 468 µM) | 64 (≈ 117 µM) | 128 (≈ 234 µM) | 256 (≈ 468 µM) | 128 (≈ 234 µM) | 4 (≈ 7.32 µM) | 128 (≈ 234 µM) | 256 (≈ 468 µM) | 64 (≈ 117 µM) | 32 (≈ 58.5 µM) | 512 (≈ 937 µM) | 1 (≈ 1.83 µM) | MIC (Escherichia coli [19]): 8 µg/mL (≈ 14.6 µM); MIC (Klebsiella oxytoca): 128 µg/mL (≈ 234 µM); MIC (Escherichia coli [20]): 64 µg/mL (≈ 117 µM); MIC (Klebsiella pneumoniae [21]): 4 µg/mL (≈ 7.32 µM); MIC (Escherichia coli [22]): 256 µg/mL (≈ 468 µM); MIC (Klebsiella aerogenes [23]): 16 µg/mL (≈ 29.3 µM); MIC (Klebsiella pneumoniae [24]): 256 µg/mL (≈ 468 µM) |
| C[C@@H](O)[C@H]1C(=O)N2C(C(=O)O)=C(S[C@@H]3CN[C@H](C(=O)Nc4cccc(C(=O)O)c4)C3)[C@H](C)[C@H]12 [ERTAPENEM] | 0.02 (≈ 0.0421 µM) | 0.2 (≈ 0.421 µM) | 0.2 (≈ 0.421 µM) | 0.1 (≈ 0.21 µM) | 0.05 (≈ 0.105 µM) | 0.1 (≈ 0.21 µM) | 0.01 (≈ 0.021 µM) | 0.05 (≈ 0.105 µM) | 0.05 (≈ 0.105 µM) | 0.05 (≈ 0.105 µM) | 0.02 (≈ 0.0421 µM) | 0.1 (≈ 0.21 µM) | ≤ 0.01 | 0.02 (≈ 0.0421 µM) | 0.02 (≈ 0.0421 µM) | 0.2 (≈ 0.421 µM) | 0.1 (≈ 0.21 µM) | 0.02 (≈ 0.0421 µM) | 0.5 (≈ 1.05 µM) | 0.01 (≈ 0.021 µM) | MIC (Escherichia coli [19]): 0.05 µg/mL (≈ 0.105 µM); MIC (Klebsiella oxytoca): 0.1 µg/mL (≈ 0.21 µM); MIC (Escherichia coli [20]): 0.05 µg/mL (≈ 0.105 µM); MIC (Klebsiella pneumoniae [21]): 0.01 µg/mL (≈ 0.021 µM); MIC (Escherichia coli [22]): 0.02 µg/mL (≈ 0.0421 µM); MIC (Klebsiella aerogenes [23]): 0.02 µg/mL (≈ 0.0421 µM); MIC (Klebsiella pneumoniae [24]): 0.02 µg/mL (≈ 0.0421 µM) |
| C[C@@H](O)[C@H]1C(=O)N2C(C(=O)O)=C(SCCNC=N)C[C@H]12 [IMIPENEM ANHYDROUS] | 4 (≈ 13.4 µM) | 0.5 (≈ 1.67 µM) | 1 (≈ 3.34 µM) | 0.5 (≈ 1.67 µM) | 0.5 (≈ 1.67 µM) | 0.5 (≈ 1.67 µM) | 1 (≈ 3.34 µM) | 0.5 (≈ 1.67 µM) | 0.5 (≈ 1.67 µM) | 0.5 (≈ 1.67 µM) | 0.5 (≈ 1.67 µM) | 0.5 (≈ 1.67 µM) | 0.5 (≈ 1.67 µM) | 0.5 (≈ 1.67 µM) | 0.5 (≈ 1.67 µM) | 0.5 (≈ 1.67 µM) | 0.5 (≈ 1.67 µM) | 0.5 (≈ 1.67 µM) | 1 (≈ 3.34 µM) | 1 (≈ 3.34 µM) | MIC (Escherichia coli [19]): 1 µg/mL (≈ 3.34 µM); MIC (Klebsiella oxytoca): 0.5 µg/mL (≈ 1.67 µM); MIC (Klebsiella pneumoniae [21]): 1 µg/mL (≈ 3.34 µM); MIC (Klebsiella aerogenes [23]): 0.5 µg/mL (≈ 1.67 µM); MIC (Klebsiella pneumoniae [24]): 1 µg/mL (≈ 3.34 µM) |
